Active and inactive are the calls of the source. The calls are words filed in the database; no cut-off is given here.
Legend:
[1] = target: Endoplasmin (Homo sapiens) (UniProt P14625); assay: Inhibition of recombinant Grp94 (unknown origin) assessed as tracer bound at 25 uM after 24 hrs by fluorescence polarization assay relative to control; design: scale not given: the % may be the effect or the level left
How it was run: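 Single-point screen at 25 μM. Recombinant cGrp94 (10 nM) and FITC-geldanamycin tracer (6 nM) incubated 24 h at 4°C with rocking in HEPES pH 7.3 buffer containing molybdate, DTT, NP-40 and BGG (1% DMSO). Polarization read at 485/528 nm. Percent tracer bound scaled between DMSO mP (100%) and free tracer mP (0%). Geldanamycin 50 nM was the positive control. Triplicate.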

[2] = target: Endoplasmin (Homo sapiens) (UniProt P14625); assay: Inhibition of Gpr94 in human MDA-MB-231 cells assessed as decrease in IGF-II secretion at 1 to 10 uM by Western blot analysis; format: cell-based
How it was run: (§1)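 Cells plated in 6-well plates and exposed 24 h to high and low compound concentrations, 15 μM radicicol, or DMSO only (0.25% DMSO final). Lysed in MPER with protease inhibitors on ice and clarified at 4°C. Protein measured by BCA. 20 μg per lane run reducing on SDS-PAGE, blotted to PVDF and probed with specific antibodies, HRP secondary, chemiluminescence. For IGF-II, medium volumes normalized to equal actin were blotted.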

[3] = Antiproliferative activity against human RPMI18226 cells after 72 hrs by MTS/PMS proliferation assay; format: functional, cell-based; settings: RPMI18226, 72 h
How it was run: (§2)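 Cells kept in RPMI1640 (RPMI 8226) or DMEM (MDA-MB-231) with nonessential amino acids, 2 mM L-glutamine, penicillin/streptomycin and 10% FBS at 37°C, 5% CO2. Seeded at 2000/well, attached overnight, then given compound across a concentration range in 1% DMSO final for 72 h. Viable cells read by MTS/PMS. 1% DMSO wells set as 100%. IC50 from separate triplicate experiments.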

[4] = target: Heat shock protein HSP 90-alpha (Homo sapiens) (UniProt P07900); assay: Inhibition of Hsp90alpha in human MDA-MB-231 cells assessed as cyclin D1 degradation at 80 uM by Western blot analysis; format: cell-based; how it was run: as §1
[5] = target: Heat shock protein HSP 90-alpha (Homo sapiens) (UniProt P07900); assay: Inhibition of Hsp90alpha in human MDA-MB-231 cells assessed as Akt degradation at 80 uM by Western blot analysis; format: cell-based; how it was run: as §1
[6] = target: Endoplasmin (Homo sapiens) (UniProt P14625); assay: Inhibition of Gpr94 in human RPMI18226 cells assessed as decrease in IGF-II secretion at 0.25 to 2 fold antiproliferative IC50 concentration by Western blot analysis; format: cell-based; how it was run: as §1
MDA-MB-231 [7] = assay: Inhibition of cell migration in human MDA-MB-231 cells assessed as reduction of cell migrated into scratched area after 16 to 24 hrs by wound healing assay; format: functional, cell-based
How it was run: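 Cells seeded at 200000/well and grown 24 h to a confluent monolayer at 37°C, 5% CO2. Each well scratched with a sterile pipet tip and photographed at 0 h. Compound added at 2.5 up to 25 μM (0.25% DMSO final). Migration into the wound photographed at 16 and 24 h. Quadruplicate wells on two different days.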

[8] = target: Heat shock protein HSP 90-alpha (Homo sapiens) (UniProt P07900); assay: Inhibition of Hsp90alpha in human RPMI18226 cells assessed as cyclin D1 degradation at 5 fold antiproliferative IC50 concentration by Western blot analysis; format: cell-based; how it was run: as §1
[9] = target: Endoplasmin (Homo sapiens) (UniProt P14625); assay: Binding affinity to Gpr94 in human MDA-MB-231 cells assessed as conformational change using 9G10 antibody by immunoblotting analysis; format: cell-based
How it was run: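 MDA-MB-231 cells treated overnight at 10 μM (high) or 1 μM (low). Radicicol 15 μM was the positive control and DMSO the negative control. Detergent lysates immunoprecipitated with the conformation-specific anti-Grp94 antibody 9G10, which recognizes only open, unliganded Grp94, on protein G magnetic beads. Precipitates immunoblotted for Grp94.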

MDA-MB-231 [10] = assay: Antiproliferative activity against human MDA-MB-231 cells after 72 hrs by MTS/PMS proliferation assay; format: functional, cell-based; settings: MDA-MB-231, 72 h; how it was run: as §2
[11] = target: Heat shock protein HSP 90-alpha (Homo sapiens) (UniProt P07900); assay: Inhibition of Hsp90alpha in human RPMI18226 cells assessed as Akt degradation at 5 fold antiproliferative IC50 concentration by Western blot analysis; format: cell-based; how it was run: as §1
MDA-MB-231 [12] = assay: Cytotoxicity against human MDA-MB-231 cells at 2.5 to 25 uM after 24 hrs; format: cell-based; settings: mda-mb-231, 24 h
[13] = target: Endoplasmin (Homo sapiens) (UniProt P14625); assay: Binding affinity to Gpr94 in human RPMI18226 cells using 9G10 antibody by immunoblotting analysis; format: cell-based
How it was run: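 Radicicol 15 μM was the positive control and DMSO the negative control. Detergent lysates pulled down with conformation-specific anti-Grp94 antibody 9G10 on protein G magnetic beads, then immunoblotted for Grp94.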

[14] = target: Endoplasmin (Homo sapiens) (UniProt P14625); assay: Inhibition of recombinant Grp94 (unknown origin) assessed as tracer bound at 25 uM after 24 hrs by fluorescence polarization assay relative to HSP90alpha (unknown origin)
How it was run: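 Compounds at 25 μM incubated 24 h with either cGrp94 or Hsp90α plus FITC-geldanamycin tracer (1% DMSO) to compare the two isoforms. Fluorescence polarization gave percent tracer bound, with DMSO as 100% and free tracer as 0%. Geldanamycin 50 nM was the positive control. Triplicate.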

[15] = target: Heat shock protein HSP 90-alpha (Homo sapiens) (UniProt P07900); assay: Inhibition of Hsp90alpha in human RPMI18226 cells assessed as cyclin D1 degradation at 0.5 to 5 fold antiproliferative IC50 concentration by Western blot analysis; format: cell-based; how it was run: as §1
[16] = target: Heat shock protein HSP 90-alpha (Homo sapiens) (UniProt P07900); assay: Inhibition of Hsp90alpha in human MDA-MB-231 cells assessed as Akt degradation at 60 uM by Western blot analysis; format: cell-based; how it was run: as §1
[17] = target: Heat shock protein HSP 90-alpha (Homo sapiens) (UniProt P07900); assay: Inhibition of Hsp90alpha in human MDA-MB-231 cells assessed as cyclin D1 degradation at 60 uM by Western blot analysis; format: cell-based; how it was run: as §1
[18] = target: Heat shock protein HSP 90-alpha (Homo sapiens) (UniProt P07900); assay: Inhibition of Hsp90alpha in human RPMI18226 cells assessed as Akt degradation at 0.5 to 5 fold antiproliferative IC50 concentration by Western blot analysis; format: cell-based; how it was run: as §1

Chain of Endoplasmin (Homo sapiens) (P14625 whole entry, canonical isoform): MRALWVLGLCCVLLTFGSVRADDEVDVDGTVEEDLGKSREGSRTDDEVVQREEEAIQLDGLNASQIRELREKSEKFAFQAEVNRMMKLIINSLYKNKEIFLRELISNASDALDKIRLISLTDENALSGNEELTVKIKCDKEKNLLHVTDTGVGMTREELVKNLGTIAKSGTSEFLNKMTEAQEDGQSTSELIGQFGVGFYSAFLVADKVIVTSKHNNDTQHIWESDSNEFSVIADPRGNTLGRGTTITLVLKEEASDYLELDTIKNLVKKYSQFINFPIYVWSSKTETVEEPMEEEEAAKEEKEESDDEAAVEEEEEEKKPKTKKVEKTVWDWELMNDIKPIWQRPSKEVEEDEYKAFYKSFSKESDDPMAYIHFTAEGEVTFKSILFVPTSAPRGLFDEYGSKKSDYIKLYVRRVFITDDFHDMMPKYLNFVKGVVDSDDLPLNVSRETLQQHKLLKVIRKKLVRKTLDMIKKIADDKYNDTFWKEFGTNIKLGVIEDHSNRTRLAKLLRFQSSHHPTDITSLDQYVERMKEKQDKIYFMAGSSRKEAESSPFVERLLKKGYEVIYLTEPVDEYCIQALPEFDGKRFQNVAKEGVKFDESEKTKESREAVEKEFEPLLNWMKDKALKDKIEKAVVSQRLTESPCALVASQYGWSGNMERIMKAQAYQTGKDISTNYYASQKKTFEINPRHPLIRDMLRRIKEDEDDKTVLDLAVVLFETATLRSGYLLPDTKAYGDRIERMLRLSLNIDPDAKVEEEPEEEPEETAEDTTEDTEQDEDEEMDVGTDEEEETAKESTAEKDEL

Structure (SMILES) | Activity [1] | other results
COC(=O)c1c(O)cc(O)c(Cl)c1CCC(=O)Nc1ccccc1F | 16.3% | 
COC(=O)c1c(O)cc(O)c(Cl)c1CCC(=O)Nc1ccc(OC)cc1 | 19.8% | 
COC(=O)c1c(O)cc(O)c(Cl)c1CCC(=O)Nc1ccccc1O | 18% | 
COC(=O)c1c(O)cc(O)c(Cl)c1CCC(=O)Nc1ncccc1Br | 0.2% | 
COC(=O)c1c(O)cc(O)c(Cl)c1CCC(=O)NCCc1ccccc1 | 33% | 
COC(=O)c1c(O)cc(O)c(Cl)c1CCC(=O)Nc1cccc(NC(C)=O)c1 | 8.3% | 
CCN(C(=O)CCc1c(Cl)c(O)cc(O)c1C(=O)OC)c1ccccc1 | 18.6% | 
COC(=O)c1c(O)cc(O)c(Cl)c1CCC(=O)NC1CCCCC1 | 26.1% | 
COC(=O)c1c(O)cc(O)c(Cl)c1CCC(=O)Nc1ccc(I)cc1 | 29.8% | 
COC(=O)c1c(O)cc(O)c(Cl)c1CCC(=O)Nc1ccc(C(F)(F)F)cc1 | 34.5% | 
COC(=O)c1c(O)cc(O)c(Cl)c1CCC(=O)Nc1cnncn1 | 19.5% | 
COC(=O)c1c(O)cc(O)c(Cl)c1CCC(=O)Nc1ncccc1Cl | 9.8% | 
COC(=O)c1c(O)cc(O)c(Cl)c1CCC(=O)Nc1ccc(Br)cc1Br | 50.7% | 
COC(=O)c1c(O)cc(O)c(Cl)c1CCC(=O)Nc1cc(Cl)ccn1 | 7.7% | 
COC(=O)c1c(O)cc(O)c(Cl)c1CCC(=O)Nc1cccc(Br)c1 | 9.3% | 
COC(=O)c1c(O)cc(O)c(Cl)c1CCC(=O)Nc1nnc(Br)s1 | 5.1% | 
COC(=O)c1c(O)cc(O)c(Cl)c1CCC(=O)Nc1ccc(Br)c(Cl)c1 | 71.4% | 
C#Cc1ccc(NC(=O)CCc2c(Cl)c(O)cc(O)c2C(=O)OC)cc1 | 12.7% | 
COC(=O)c1c(O)cc(O)c(Cl)c1CCC(=O)Nc1ncns1 | 10.2% | 
COC(=O)c1c(O)cc(O)c(Cl)c1CCC(=O)Nc1ccccc1C(F)(F)F | 13.4% | 
COC(=O)c1c(O)cc(O)c(Cl)c1CCC(=O)Nc1ccccc1 | 19.8% | 
COC(=O)c1c(O)cc(O)c(Cl)c1CCC(=O)Nc1ncc(Br)s1 | 27.7% | 

Structure (SMILES) | Activity [1] | other results
COC(=O)c1c(O)cc(O)c(Cl)c1CCC(=O)Nc1cncnc1 | 11.6% | 
COC(=O)c1c(O)cc(O)c(Cl)c1CCC(=O)Nc1nccs1 | 6.6% | inhibition [2]: Active; IC50 [3]: 7.83 µM; inhibition [4]: Active; inhibition [5]: Active; inhibition [6]: Active; inhibition (MDA-MB-231 [7]): Dose-dependent effect; inhibition [8]: Active; Activity [9]: Dose-dependent effect; IC50 (MDA-MB-231 [10]): 16 µM; inhibition [11]: Active; Activity (MDA-MB-231 [12]): Non-toxic; Activity [13]: Dose-dependent effect
COC(=O)c1c(O)cc(O)c(Cl)c1CCC(=O)Nc1ccc(Cl)cc1 | 15.7% | 
COC(=O)c1c(O)cc(O)c(Cl)c1CCC(=O)Nc1ccccc1Cl | 0.1% | Ratio [14]: 8
COC(=O)c1c(O)cc(O)c(Cl)c1CCC(=O)Nc1ccc(-c2ccccc2)cc1 | 85% | 
COC(=O)c1c(O)cc(O)c(Cl)c1CCC(=O)Nc1cccc(C(F)(F)F)c1 | 39.4% | 
COC(=O)c1c(O)cc(O)c(Cl)c1CCC(=O)Nc1cccc(O)c1 | 3.5% | 
COC(=O)c1c(O)cc(O)c(Cl)c1CCC(=O)NNc1ccccc1 | 26.3% | 
COC(=O)c1c(O)cc(O)c(Cl)c1CCC(=O)Nc1ccc(C#N)cc1 | 5.4% | 
COC(=O)c1c(O)cc(O)c(Cl)c1CCC(=O)Nc1ccncc1 | 34.9% | 
COC(=O)c1c(O)cc(O)c(Cl)c1CCC(=O)Nc1cccc(Cl)n1 | 1.4% | 
COC(=O)c1c(O)cc(O)c(Cl)c1CCC(=O)Nc1nncs1 | 8.7% | 
COC(=O)c1c(O)cc(O)c(Cl)c1CCC(=O)Nc1ccc(Br)cc1 | 2.1% | Ratio [14]: 27
COC(=O)c1c(O)cc(O)c(Cl)c1CCC(=O)Nc1ccc(O)cc1 | 6.5% | 
COC(=O)c1c(O)cc(O)c(Cl)c1CCC(=O)Nc1ccccn1 | 1% | inhibition [2]: Active; inhibition [15]: inactive; inhibition [16]: inactive; IC50 [3]: 9.12 µM; inhibition [17]: inactive; inhibition [6]: Active; inhibition (MDA-MB-231 [7]): Dose-dependent effect; Activity [9]: Dose-dependent effect; inhibition [18]: inactive; IC50 (MDA-MB-231 [10]): 12 µM; Activity (MDA-MB-231 [12]): Non-toxic; Activity [13]: Dose-dependent effect
COC(=O)c1c(O)cc(O)c(Cl)c1CCC(=O)Nc1ccccc1I | 7.9% | 
COC(=O)c1c(O)cc(O)c(Cl)c1CCC(=O)Nc1ccc(Br)cn1 | 0.1% | 
COC(=O)c1c(O)cc(O)c(Cl)c1CCC(=O)Nc1cccnn1 | 12.2% | 
COC(=O)c1c(O)cc(O)c(Cl)c1CCC(=O)Nc1ccc(C(C)C)cc1 | 59% | 
COC(=O)c1c(O)cc(O)c(Cl)c1CCC(=O)Nc1ccccc1N | 20.5% | 
COC(=O)c1c(O)cc(O)c(Cl)c1CCC(=O)Nc1cccc(-c2ccccc2)c1 | 46.8% | 
COC(=O)c1c(O)cc(O)c(Cl)c1CCC(=O)Nc1cccc(Cl)c1 | 0.1% | Ratio [14]: 25

Structure (SMILES) | Activity [1] | other results
COC(=O)c1c(O)cc(O)c(Cl)c1CCC(=O)Nc1ccc(F)cc1 | 10.9% | 
COC(=O)c1c(O)cc(O)c(Cl)c1CCC(=O)Nc1ccccc1Br | 6.1% | 
COC(=O)c1c(O)cc(O)c(Cl)c1CCC(=O)Nc1cc(Cl)cc(Cl)c1 | 15.6% | 
COC(=O)c1c(O)cc(O)c(Cl)c1CCC(=O)Nc1cccc(Cl)c1Br | 24.9% | 
COC(=O)c1c(O)cc(O)c(Cl)c1CCC(=O)N1CCc2ccccc21 | 23% | 
COC(=O)c1c(O)cc(O)c(Cl)c1CCC(=O)N(O)c1ccccc1 | 2.5% | 
COC(=O)c1c(O)cc(O)c(Cl)c1CCC(=O)Nc1ccc(C)cc1 | 18.7% | 
COC(=O)c1c(O)cc(O)c(Cl)c1CCC(=O)N(c1ccccc1)C(C)C | 30.2% | 
COC(=O)c1c(O)cc(O)c(Cl)c1CCC(=O)Nc1ncc(Cl)s1 | 22.4% | 
COC(=O)c1c(O)cc(O)c(Cl)c1CCC(=O)Nc1cccc(F)c1 | 11% | 
COC(=O)c1c(O)cc(O)c(Cl)c1CCC(=O)Nc1cccc(OC)c1 | 27.4% | 
COC(=O)c1c(O)cc(O)c(Cl)c1CCC(=O)Nc1ccccc1OC | 16.1% | 
COC(=O)c1c(O)cc(O)c(Cl)c1CCC(=O)Nc1ccc(N)cc1 | 15.7% | 
COC(=O)c1c(O)cc(O)c(Cl)c1CCC(=O)Nc1cnccn1 | 16.6% | 
COC(=O)c1c(O)cc(O)c(Cl)c1CCC(=O)NCc1ccccc1 | 65.8% | 
COC(=O)c1c(O)cc(O)c(Cl)c1CCC(=O)Nc1ncccn1 | 16.7% | 
COC(=O)c1c(O)cc(O)c(Cl)c1CCC(=O)Nc1cccnc1 | 14.9% | 
COC(=O)c1c(O)cc(O)c(Cl)c1CCC(=O)Nc1cccc(N)c1 | 17.4% | 
COC(=O)c1c(O)cc(O)c(Cl)c1CCC(=O)N(C)c1ccccc1 | 16.7% | 
COC(=O)c1c(O)cc(O)c(Cl)c1CCC(=O)Nc1ccccc1C | 3.4% | 
